Reference: ChEMBL document CHEMBL2346506, “Cytotoxicity and modulation of cancer-related signaling by (Z)- and (E)-3,4,3',5'-tetramethoxystilbene isolated from Eugenia rigida” (J Nat Prod, 2013)
The source made the active and inactive calls. The rule behind the calls is not given here.

Legend:
[1] = target: T1, Nitric oxide synthase, inducible (Mus musculus) (UniProt P29477); assay: Inhibition of iNOS in LPS-induced mouse RAW264.7 cells assessed as inhibition of […] up to 33.3 uM measured after 24 hrs; format: cell-based
T1 sequence (whole entry): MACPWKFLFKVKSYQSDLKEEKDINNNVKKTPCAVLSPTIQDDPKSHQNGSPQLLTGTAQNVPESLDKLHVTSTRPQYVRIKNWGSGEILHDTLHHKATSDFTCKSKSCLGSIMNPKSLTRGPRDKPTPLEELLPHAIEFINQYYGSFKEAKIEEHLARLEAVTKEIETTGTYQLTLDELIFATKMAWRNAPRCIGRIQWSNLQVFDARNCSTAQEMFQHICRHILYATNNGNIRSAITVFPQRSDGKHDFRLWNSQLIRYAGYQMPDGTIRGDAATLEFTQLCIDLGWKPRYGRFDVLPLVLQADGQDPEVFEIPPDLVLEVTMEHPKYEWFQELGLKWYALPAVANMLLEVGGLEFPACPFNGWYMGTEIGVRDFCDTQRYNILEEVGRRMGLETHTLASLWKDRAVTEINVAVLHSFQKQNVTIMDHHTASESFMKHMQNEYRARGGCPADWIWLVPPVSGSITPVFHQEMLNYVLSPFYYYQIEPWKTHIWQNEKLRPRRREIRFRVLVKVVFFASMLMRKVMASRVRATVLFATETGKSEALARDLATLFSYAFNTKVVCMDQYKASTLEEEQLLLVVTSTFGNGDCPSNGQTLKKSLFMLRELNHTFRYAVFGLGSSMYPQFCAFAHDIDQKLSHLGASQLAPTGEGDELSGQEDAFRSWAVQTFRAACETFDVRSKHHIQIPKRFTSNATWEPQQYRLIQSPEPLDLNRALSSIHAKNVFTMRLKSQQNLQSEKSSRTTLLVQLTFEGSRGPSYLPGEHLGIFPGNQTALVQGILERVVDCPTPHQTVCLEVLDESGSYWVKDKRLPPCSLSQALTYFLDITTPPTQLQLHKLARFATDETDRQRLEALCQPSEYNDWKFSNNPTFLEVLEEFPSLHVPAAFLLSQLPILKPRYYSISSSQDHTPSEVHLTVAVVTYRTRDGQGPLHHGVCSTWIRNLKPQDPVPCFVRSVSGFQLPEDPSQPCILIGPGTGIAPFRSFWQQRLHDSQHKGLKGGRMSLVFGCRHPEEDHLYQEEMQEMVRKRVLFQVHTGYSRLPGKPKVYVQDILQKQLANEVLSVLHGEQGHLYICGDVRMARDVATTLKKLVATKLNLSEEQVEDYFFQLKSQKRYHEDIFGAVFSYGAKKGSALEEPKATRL
How it was run: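 RAW 264.7 macrophages seeded at 50 000 per well and grown 24 h. Compound added 30 min before LPS (5 μg/mL), then cells incubated a further 24 h. Nitrite in the supernatant measured with Griess reagent relative to vehicle control. Parthenolide served as positive control; cytotoxicity checked in parallel.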

HL-60 [2] = assay: Inhibition of PMA induced ROS generation in human HL60 cells assessed as inhibition of ROA mediated oxidation of DCFH; format: functional, cell-based
How it was run: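 HL-60 cells (0.8 × 10⁶/mL) in RPMI-1640 with 10% FBS were pretreated 30 min with compound (0.4–100 μM). PMA (100 ng/mL) was then added for 30 min, followed by DCFH-DA (5 μg/mL) for 15 min. DCF fluorescence read at Ex 485 / Em 530 nm and compared with vehicle control. Trolox served as positive control.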

[3] = Inhibition of Hedgehog signaling pathway in human HeLa cells assessed as inhibition of PMA induced luciferase at 100 uM treated 30 mins before induction; format: cell-based
How it was run: (§1)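 Reporter assay in cells transfected with pathway luciferase plasmids. Cells plated at 0.015 × 10⁶ per well in 10% FBS, switched after 24 h to DMEM with 1% FBS, then transfected. 24 h after transfection, compound (final 40, 60, 80 or 100 μM) was added, followed 30 min later by inducer (IL-6, TGF-β, wnt3a or PMA). Luciferase was read 4 or 6 h after induction (6 h for Notch, Wnt, Hedgehog). Value is the IC50 or the lowest concentration giving maximal 50–60% inhibition; two independent experiments.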

[4] = Inhibition of Wnt signaling pathway in human HeLa cells assessed as measured as lowest concentration required 50 to 60 % inhibition of Wnt3a induced luciferase treated 30 mins before induction; format: cell-based; how it was run: as §1
[5] = Inhibition of Wnt signaling pathway in human HeLa cells assessed as inhibition of Wnt3a induced luciferase treated 30 mins before induction; format: cell-based; how it was run: as §1
[6] = target: Forkhead box protein O1 (Homo sapiens) (UniProt Q12778); assay: Inhibition of FoxO signaling pathway in human HeLa cells assessed as inhibition of luciferase at 100 uM […]; format: cell-based
Chain of Forkhead box protein O1 (Homo sapiens) (Q12778 whole entry): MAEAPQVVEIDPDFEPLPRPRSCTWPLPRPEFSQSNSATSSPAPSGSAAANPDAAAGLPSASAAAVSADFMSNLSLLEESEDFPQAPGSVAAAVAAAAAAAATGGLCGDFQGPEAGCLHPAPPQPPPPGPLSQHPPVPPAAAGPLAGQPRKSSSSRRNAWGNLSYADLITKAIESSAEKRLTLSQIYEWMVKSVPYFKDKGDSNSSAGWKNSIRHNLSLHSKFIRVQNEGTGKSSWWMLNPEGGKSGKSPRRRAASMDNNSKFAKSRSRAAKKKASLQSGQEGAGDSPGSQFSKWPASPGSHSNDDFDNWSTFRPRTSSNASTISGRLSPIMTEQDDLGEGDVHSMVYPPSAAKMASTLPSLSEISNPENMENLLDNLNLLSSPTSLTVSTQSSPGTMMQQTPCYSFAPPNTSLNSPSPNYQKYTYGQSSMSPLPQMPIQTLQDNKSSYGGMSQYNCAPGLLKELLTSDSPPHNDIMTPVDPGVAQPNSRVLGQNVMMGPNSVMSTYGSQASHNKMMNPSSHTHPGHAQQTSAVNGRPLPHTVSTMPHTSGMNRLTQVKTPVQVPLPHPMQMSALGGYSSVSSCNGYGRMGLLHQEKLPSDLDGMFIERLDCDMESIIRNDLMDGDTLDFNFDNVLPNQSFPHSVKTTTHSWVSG

[7] = Inhibition of Notch signaling pathway in human HeLa cells assessed as inhibition of PMA induced luciferase at 100 uM treated 30 mins before induction; format: cell-based; how it was run: as §1
[8] = Inhibition of Ets signaling pathway in human HeLa cells assessed as inhibition of PMA induced luciferase at 100 uM treated 30 mins before induction; format: cell-based; how it was run: as §1
[9] = target: Myc proto-oncogene protein (Homo sapiens) (UniProt P01106); assay: Inhibition of Myc signaling pathway in human HeLa cells assessed as inhibition of PMA induced luciferase at 100 uM treated 30 mins before induction; format: cell-based; how it was run: as §1
Chain of Myc proto-oncogene protein (Homo sapiens) (P01106 whole entry): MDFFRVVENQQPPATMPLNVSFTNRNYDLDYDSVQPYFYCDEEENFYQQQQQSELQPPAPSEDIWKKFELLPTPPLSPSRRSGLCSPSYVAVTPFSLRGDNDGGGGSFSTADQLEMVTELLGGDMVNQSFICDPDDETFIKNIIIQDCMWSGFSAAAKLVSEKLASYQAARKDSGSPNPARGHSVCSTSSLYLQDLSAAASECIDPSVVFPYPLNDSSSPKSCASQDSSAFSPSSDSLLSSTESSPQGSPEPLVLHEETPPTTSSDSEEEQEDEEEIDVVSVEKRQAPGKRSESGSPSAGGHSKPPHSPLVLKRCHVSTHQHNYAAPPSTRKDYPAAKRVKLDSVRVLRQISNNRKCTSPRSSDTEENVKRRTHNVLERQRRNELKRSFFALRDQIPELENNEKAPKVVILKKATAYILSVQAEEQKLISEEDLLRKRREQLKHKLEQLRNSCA

[10] = Inhibition of E2F signaling pathway in human HeLa cells assessed as inhibition of PMA induced luciferase at 100 uM treated 30 mins before induction; format: cell-based; how it was run: as §1
[11] = Inhibition of NFkappaB signaling pathway in human HeLa cells assessed as inhibition of PMA induced luciferase at 100 uM treated 30 mins before induction; format: cell-based; how it was run: as §1
[12] = Inhibition of NFkappaB signaling pathway in human HeLa cells assessed as inhibition of PMA induced luciferase treated 30 mins before induction; format: cell-based; how it was run: as §1
[13] = Inhibition of AP1 signaling pathway in human HeLa cells assessed as measured as lowest concentration required 50 to 60 % inhibition of PMA induced luciferase treated 30 mins before induction; format: cell-based; how it was run: as §1
[14] = Inhibition of AP1 signaling pathway in human HeLa cells assessed as inhibition of PMA induced luciferase treated 30 mins before induction; format: cell-based; how it was run: as §1
HeLa [15] = assay: Inhibition of smad3/4 signaling pathway in human HeLa cells assessed as measured as lowest concentration required 50 to 60 % inhibition of TGF-beta induced luciferase treated 30 mins before induction; format: functional; how it was run: as §1
HeLa [16] = assay: Inhibition of Stat3 signaling pathway in human HeLa cells assessed as inhibition of IL-6 induced luciferase at 100 uM treated 30 mins before induction; format: functional; how it was run: as §1
HeLa [17] = assay: Inhibition of smad3/4 signaling pathway in human HeLa cells assessed as inhibition of TGF-beta induced luciferase treated 30 mins before induction; format: functional, cell-based; how it was run: as §1
Vero [18] = assay: Cytotoxicity against african green monkey Vero cells assessed as growth inhibition measured at 100 uM after 48 hrs by […] assay; format: cell-based; details: chlorocebus sabaeus
LLC-PK1 [19] = assay: Cytotoxicity against pig LLC-PK1 cells assessed as growth inhibition measured at 100 uM after 48 hrs by […] assay; format: cell-based, Sus scrofa; details: llc-pk1, 48 h
SK-OV-3 [20] = assay: Cytotoxicity against human SKOV3 cells assessed as growth inhibition measured at 100 uM after 48 hrs by […] assay; format: functional, cell-based
HL-60 [21] = assay: Cytotoxicity against human HL60 cells assessed as growth inhibition measured after 48 hrs by XTT assay; format: functional, cell-based; details: HL-60, 48 h
HeLa [22] = assay: Cytotoxicity against human HeLa cells assessed as growth inhibition measured after 48 hrs by Neutral Red dye assay
SK-MEL = assay: Cytotoxicity against human SK-MEL cells assessed as growth inhibition measured after 48 hrs by Neutral Red dye assay
KB = assay: Cytotoxicity against human KB cells assessed as growth inhibition measured at 100 uM after 48 hrs by Neutral Red dye assay
BT-549 = assay: Cytotoxicity against human BT549 cells assessed as growth inhibition measured at 100 uM after 48 hrs by Neutral Red dye assay
[23] = Inhibition of Hedgehog signaling pathway in human HeLa cells assessed as measured as lowest concentration required 50 to 60 % inhibition of PMA induced luciferase treated 30 mins before induction; format: cell-based; how it was run: as §1
[24] = Inhibition of Hedgehog signaling pathway in human HeLa cells assessed as inhibition of PMA induced luciferase treated 30 mins before induction; format: cell-based
How it was run: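 HeLa cells plated at 0.015 × 10⁶/well in 10% FBS medium, switched after 24 h to DMEM with 1% FBS, then transfected with a Hedgehog luciferase reporter. After 24 h, compounds were added at 40, 60, 80 or 100 μM final, 30 min before PMA. Luciferase was read 6 h later. The value is the IC50 or lowest concentration giving maximal 50–60% inhibition, from two independent experiments.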

[25] = Inhibition of Notch signaling pathway in human HeLa cells assessed as measured as lowest concentration required 50 to 60 % inhibition of PMA induced luciferase treated 30 mins before induction; format: cell-based; how it was run: as §1
[26] = Inhibition of Notch signaling pathway in human HeLa cells assessed as inhibition of PMA induced luciferase treated 30 mins before induction; format: cell-based; how it was run: as §1
[27] = Inhibition of Ets signaling pathway in human HeLa cells assessed as measured as lowest concentration required 50 to 60 % inhibition of PMA induced luciferase treated 30 mins before induction; format: cell-based; how it was run: as §1
[28] = Inhibition of Ets signaling pathway in human HeLa cells assessed as inhibition of PMA induced luciferase treated 30 mins before induction; format: cell-based; how it was run: as §1
[29] = target: Myc proto-oncogene protein (Homo sapiens) (UniProt P01106); assay: Inhibition of Myc signaling pathway in human HeLa cells assessed as measured as lowest concentration required 50 to 60 % inhibition of PMA induced luciferase treated 30 mins before induction; format: cell-based; how it was run: as §1
[30] = Inhibition of NFkappaB signaling pathway in human HeLa cells assessed as measured as lowest concentration required 50 to 60 % inhibition of PMA induced luciferase treated 30 mins before induction; format: cell-based; how it was run: as §1
[31] = Inhibition of AP1 signaling pathway in human HeLa cells assessed as inhibition of PMA induced luciferase at 100 uM treated 30 mins before induction; format: cell-based; how it was run: as §1
HeLa [32] = assay: Inhibition of Stat3 signaling pathway in human HeLa cells assessed as measured as lowest concentration required 50 to 60 % inhibition of IL-6 induced luciferase treated 30 mins before induction; format: functional; how it was run: as §1
HeLa [33] = assay: Inhibition of Stat3 signaling pathway in human HeLa cells assessed as inhibition of IL-6 induced luciferase treated 30 mins before induction; format: functional, cell-based; how it was run: as §1
LLC-PK1 [34] = assay: Cytotoxicity against pig LLC-PK1 cells assessed as growth inhibition measured after 48 hrs by Neutral Red dye assay; details: Sus scrofa, LLC-PK1, 48 h
SK-OV-3 [35] = assay: Cytotoxicity against human SKOV3 cells assessed as growth inhibition measured after 48 hrs by Neutral Red dye assay; details: SK-OV-3, 48 h
HeLa [36] = assay: Cytotoxicity against human HeLa cells assessed as growth inhibition measured at 100 uM after 48 hrs by Neutral Red dye assay
Vero [37] = assay: Cytotoxicity against african green monkey Vero cells assessed as growth inhibition measured after 48 hrs by Neutral Red dye assay; details: Chlorocebus sabaeus

COc1cc(/C=C/c2ccc(OC)c(OC)c2)cc(OC)c1 [(E)-3,4,3',5'-TETRAMETHOXYSTILBENE]
inhibition [1]: inactive
IC50 (HL-60 [2]): 33.3 µM
inhibition [3]: < 40%
MED [4]: 80 µM
IC50 [5]: 80 µM
inhibition [6]: < 40%
inhibition [7]: < 40%
inhibition [8]: < 40%
inhibition [9]: < 40%
inhibition [10]: < 40%
inhibition [11]: < 40%
IC50 [12]: 90 µM
MED [13]: 100 µM
IC50 [14]: 80 µM
MED (HeLa [15]): 77 µM
inhibition at 100 µM (HeLa [16]): < 40%
IC50 (HeLa [17]): 100 µM
growth inhibition (GI) (Vero [18]): Not Active
growth inhibition (GI) (LLC-PK1 [19]): Not Active
growth inhibition (GI) (SK-OV-3 [20]): inactive
IC50 (HL-60 [21]): 33.3 µM
IC50 (HeLa [22]): 8 µM
IC50 (SK-MEL): 60 µM
growth inhibition (GI) (KB): inactive
growth inhibition (GI) (BT-549): inactive

Oc1ccc(/C=C/c2cc(O)cc(O)c2)cc1 [RESVERATROL]
MED [23]: 40 µM
IC50 [24]: 40 µM
MED [4]: 70 µM
IC50 [5]: 60 µM
inhibition [6]: < 40%
MED [25]: 40 µM
IC50 [26]: 40 µM
MED [27]: 55 µM
IC50 [28]: 50 µM
MED [29]: 55 µM
inhibition [10]: < 40%
MED [30]: 60 µM
IC50 [12]: 50 µM
inhibition [31]: < 40%
MED (HeLa [15]): 33 µM
IC50 (HeLa [17]): 50 µM
MED (HeLa [32]): 53 µM
IC50 (HeLa [33]): 70 µM
IC50 (HL-60 [21]): 31.8 µM
IC50 (LLC-PK1 [34]): 52.5 µM
IC50 (SK-OV-3 [35]): 113 µM
IC50 (SK-MEL): 47.3 µM
growth inhibition (GI) (KB): inactive
growth inhibition (GI) (HeLa [36]): inactive
growth inhibition (GI) (BT-549): inactive
IC50 (Vero [37]): 73.6 µM
